For orientation: GI50 means the concentration at which growth is held to half of that of the control.

The results in this text go back to ChEMBL document CHEMBL1772972, “Differential gene expression in rat vascular smooth muscle cells following treatment with coptisine exerts a selective antiproliferative effect” (2011).

Test [1] in a line: Growth inhibition against human SKN cells after 72 hrs by MTT assay. Type of test: functional. The method, boiled down: (§1)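 Cells were seeded in 24-well plates (SKN 1 × 10^4, G-402 2 × 10^4 cells/well) and cultured for 24 h. Alkaloid was then added, for 72 h with SKN or 48 h with G-402, and the medium was renewed. MTT was added (SKN 400 μg/mL, G-402 200 μg/mL) for 4 h, formazan was solubilized in SDS, and A570 was read. Growth % was corrected for time-0 absorbance relative to control, with 3 wells per point, and GI50 was derived from the concentration–growth data.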

The test system of test [2] is A10. As to the kind of experiment: Growth inhibition against rat A10 cells after 72 hrs by MTT assay. The note with it: A10, 72 h. Type of test: functional. Background: Tetrazolium assays rely on reduction of a dye to a coloured formazan, in cell work by metabolically active cells.
Test [3] can be described thus: Growth inhibition against rat VSMC after 72 hrs by MTT assay. Type of test: functional. The method, boiled down:
(§2)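 Cells are seeded at 1 × 10^4/well in 24-well plates and cultured 24 h. Alkaloid is then added at increasing concentrations for 72 h. Medium is renewed and MTT added at 1 mg/mL for 4 h. Formazan is dissolved in SDS and A570 read. Growth % = (treated − time 0)/(control − time 0). GI50 is taken from the curves. Data are mean ± SE of 3 wells. Primary VSMCs come from aortas of 10-week male Sprague-Dawley rats, used at passages 5–15.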

The test system of test [4] is A10. Put plainly: Upregulation of Rgc32 mRNA expression in rat A10 cells at 3 to 30 uM […] by quantitative RT-PCR analysis. The test is classed as functional, cell-based. The method in brief: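 A10 cells were plated at 6.0 × 10^4 cells/well in 6-well plates. They were treated across a concentration series for 24 h, or for 1, 3, 6, 12 or 24 h in a time course. Rgc32 mRNA was then measured by quantitative RT-PCR. Results are mean ± SD of 3 wells, compared against untreated control.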

A short description of test [5]: Antiproliferative activity against rat VSMC assessed as cell growth inhibition. Type of test: functional. The method, boiled down: as §2
In test [6] the test system is A10. Put plainly: Down regulation of Prim2 mRNA expression in rat A10 cells at 30 uM after 24 hrs by quantitative RT-PCR analysis. Type of test: functional, cell-based. The method, boiled down: (§3)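 A10 rat aortic smooth muscle cells were seeded at 6 × 10^4 cells/well in 6-well plates and exposed to 30 μM alkaloid for 24 h at 37 °C in 5% CO2. The cells were then harvested and target mRNA levels were quantified by quantitative RT-PCR.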

The subject of test [7] is A10. Put plainly: Downregulation of Impk mRNA expression in rat A10 cells at 30 uM after 24 hrs by quantitative RT-PCR analysis. The test is classed as functional, cell-based. The method in brief: as §3
Test [8] has as its system G-402. As to the kind of experiment: Growth inhibition against human G402 cells after 48 hrs by MTT assay. The test is classed as functional. To be noted: G-402, 48 h. The method in brief:
as §1

A short description of test [9]: Growth inhibition against human RKN cells after 48 hrs by MTT assay. Type of test: functional. The method in brief:
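RKN human ovarian leiomyosarcoma cells are seeded at 2 × 10^4/well in 24-well plates and cultured 24 h. Alkaloid is then added at increasing concentrations for 48 h. Medium is renewed and MTT added at 200 μg/mL for 4 h. Formazan is dissolved in SDS and A570 read. Growth % is calculated relative to time-0 and untreated absorbances. GI50 is taken from the curves. Data are mean ± SE of 3 wells.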

In test [10] the test system is A10. As to the kind of experiment: Downregulation of Scd2 mRNA expression in rat A10 cells at 30 uM after 24 hrs by quantitative RT-PCR analysis. Type of test: functional, cell-based. The method, boiled down: as §3
In test [11] the test system is A10. Put plainly: Upregulation of p21 mRNA expression in rat A10 cells at 3 to 30 uM after 24 hrs by quantitative RT-PCR analysis. The test is classed as functional, cell-based.
Test [12] concerns A10. Put plainly: Cell cycle arrest in Rgc32 overexpressing rat A10 cells assessed as accumulation at G2/M phase. Type of test: functional, cell-based.
Test [13] is described as follows: Upregulation of Rgc32 mRNA expression in rat 3Y1 cells at 3 to 30 uM after 24 hrs by quantitative RT-PCR analysis. The test is classed as functional, cell-based.
The test system of test [14] is A10. Put plainly: Upregulation of Gadd45a mRNA expression in rat A10 cells at 30 uM after 6 hrs by quantitative RT-PCR analysis. Type of test: functional, cell-based.
For test [15], the system named is A10. Put plainly: Upregulation of in Gadd45a mRNA expression in rat A10 cells at 3 uM after 24 hrs by quantitative RT-PCR analysis. The test is classed as functional, cell-based.
In test [16] the test system is A10. As to the kind of experiment: Upregulation of Gadd45a mRNA expression in rat A10 cells at 30 uM after 3 hrs by quantitative RT-PCR analysis. The test is classed as functional, cell-based.
In test [17] the test system is A10. Put plainly: Upregulation of p53 mRNA expression in rat A10 cells at 3 to 30 uM after 24 hrs by quantitative RT-PCR analysis. Type of test: functional, cell-based.
Test [18] in a line: Upregulation of Gadd45a mRNA expression in rat 3Y1 cells at 30 uM after 24 hrs by quantitative RT-PCR analysis. Type of test: functional, cell-based.
For test [19], the system named is A10. As to the kind of experiment: Cell cycle arrest in Gadd45a overexpressing rat A10 cells assessed as accumulation at G2/M phase. The test is classed as functional, cell-based.
A short description of test [20]: Growth inhibition against mouse BC3H1 cells after 72 hrs by MTT assay. Type of test: functional. The note with it: BC3H-1, 72 h. The method in brief:
as §2

In test [21] the test system is A10. As to the kind of experiment: Upregulation of Rgc32 mRNA expression in rat A10 cells at 30 uM after 24 hrs by quantitative RT-PCR analysis relative to control. Type of test: functional.
Test [22] concerns A10. As to the kind of experiment: Upregulation of Rgc32 mRNA expression in rat A10 cells at 3 uM after 24 hrs by quantitative RT-PCR analysis. The test is classed as functional, cell-based.
Test [23] has as its system A10. Put plainly: Upregulation of Rgc32 mRNA expression in rat A10 cells at 3 to 30 uM after 24 hrs by quantitative RT-PCR analysis. The test is classed as functional, cell-based.
The subject of test [24] is A10. As to the kind of experiment: Upregulation of Gadd45a mRNA expression in rat A10 cells at 30 uM after 24 hrs by quantitative RT-PCR analysis relative to control. The test is classed as functional.
Test [25] concerns A10. As to the kind of experiment: Upregulation of Calm1 mRNA expression in rat A10 cells at 30 uM after 24 hrs by quantitative RT-PCR analysis. Type of test: functional, cell-based. The method, boiled down:
as §3

Test [26] concerns A10. Put plainly: Upregulation of Ogfrl1 mRNA expression in rat A10 cells at 30 uM after 24 hrs by quantitative RT-PCR analysis. The test is classed as functional, cell-based. The method, boiled down: as §3
The test system of test [27] is A10. Put plainly: Upregulation of Jak2 mRNA expression in rat A10 cells at 30 uM after 24 hrs by quantitative RT-PCR analysis. Type of test: functional, cell-based. The method, boiled down: as §3

Molecules are shown by their SMILES. Active and inactive are the calls of the source. No cut-off for these calls is given here.

Turning to `COc1ccc2cc3[n+](cc2c1OC)CCc1cc2c(cc1-3)OCO2` [BERBERINE CHLORIDE], the GI50 in [1] worked out at 15.9 µM; in test [2] it was 102 µM; in test [3] it was 95.1 µM; in test [5], 95.1 µM; in test [8] it was 11.9 µM; in test [9], 49.6 µM. Besides, the outcome in [4] was inactive. The result in [6], in test [7] and in test [10] was Active.
With `[Cl-].c1c2c(cc3c1OCO3)-c1cc3ccc4c(c3c[n+]1CC2)OCO4` [COPTISINE CHLORIDE], the outcome in test [11], in test [12], in [16], in test [6], in test [7] and in [19] was Active. Besides, the result in test [10] and in test [23] was Active. For the same compound, the GI50 in [1] stood at 11.8 µM; in test [2], 4.49 µM; in test [3], 3.35 µM; in test [5], 3.3 µM; in [8], 19.1 µM; in [9], 33 µM. In addition, the GI50 in [20] came to 105 µM. Besides, the result in test [13], in [14], in test [15], in test [4], in test [17] and in test [22] was inactive. The results for the fold change (FC) in test [18], in test [21] and in test [24] were 1.5, 3.5 and 8, respectively.
Consider `COc1cc2c(cc1OC)-c1cc3ccc(OC)c(OC)c3c[n+]1CC2` [PALMATINE CHLORIDE], for which the result in test [25], in [6], in test [7], in test [26], in test [10] and in test [27] was Active. Besides, the GI50 was found to be 57.4 µM in test [1] and 83.1 µM in [8]. Also, the outcome in [4] was inactive.
